The results in this text go back to ChEMBL document CHEMBL3632461 (J Med Chem, 2015).

Some results are limits rather than exact numbers.

A short description of series [1]: Tmax in CD-1 mouse at 3 or 5 mg/kg, po. It is filed as ADME, organism-based. The note with it: in vivo. In short, it runs like this:
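Male animals (CD-1 mice 25−35 g, cannulated Wistar-Han rats 250 g, beagle dogs 12 kg, cynomolgus monkeys 7 kg), fasted overnight and fed 1.0 or 2.0 h after dosing, water ad libitum. Oral dose 3 or 5 mg/kg in 0.5% methylcellulose. Parameters calculated from plasma concentration−time data; mean ± SD for n = 3, individual values for n = 2.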

Series [2] in a line: Oral bioavailability in cynomolgus monkey at 3 or 5 mg/kg. It is filed as ADME, organism-based, Macaca fascicularis. The note with it: in vivo. The gist of the method: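 Male CD-1 mice, Wistar-Han rats, beagle dogs and cynomolgus monkeys, fasted overnight and fed after dosing. Given po at 3 or 5 mg/kg in 0.5% methylcellulose, with an iv reference dose of 1 mg/kg. Bioavailability derived from plasma concentration−time data; mean ± SD (n = 3) or individual values (n = 2).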

Series [3] concerns the target T1, Cytochrome P450 2B6 (Homo sapiens, UniProt P20813).
T1 sequence (P20813 whole entry): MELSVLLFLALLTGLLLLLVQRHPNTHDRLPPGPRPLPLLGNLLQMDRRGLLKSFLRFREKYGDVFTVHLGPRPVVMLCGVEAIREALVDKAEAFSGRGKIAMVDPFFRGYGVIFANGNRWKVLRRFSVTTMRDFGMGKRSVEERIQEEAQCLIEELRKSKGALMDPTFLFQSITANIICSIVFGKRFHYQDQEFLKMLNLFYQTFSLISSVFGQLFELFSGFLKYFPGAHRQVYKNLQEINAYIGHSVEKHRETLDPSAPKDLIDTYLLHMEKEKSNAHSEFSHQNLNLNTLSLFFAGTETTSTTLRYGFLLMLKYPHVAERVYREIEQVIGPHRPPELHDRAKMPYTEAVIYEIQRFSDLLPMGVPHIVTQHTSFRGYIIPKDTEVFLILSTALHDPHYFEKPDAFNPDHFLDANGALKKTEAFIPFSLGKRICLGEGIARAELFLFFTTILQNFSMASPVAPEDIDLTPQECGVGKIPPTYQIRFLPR
Put plainly: Reversible inhibition of CYP2B6 bupropion hydroxylase activity in human liver microsomes by LC-MS/MS analysis. Type of series: ADME. The gist of the method:
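Reversible inhibition of the major CYP enzymes tested in human liver microsomes using established protocols.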

The target in series [4] is T1, Cytochrome P450 2B6. The experiment in a line: Time-dependent inhibition of CYP2B6 in human liver microsomes. Type of series: ADME. The gist of the method: (§1)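 Time- and concentration-dependent CYP inhibition assessed by an IC₅₀ shift assay in human liver microsomes.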
Background: Microsomes from liver hold many membrane-bound enzymes, among them those of drug oxidation.

Another series deals with T2, Cytochrome P450 2C8 (Homo sapiens, UniProt P10632).
T2 sequence (P10632 whole entry): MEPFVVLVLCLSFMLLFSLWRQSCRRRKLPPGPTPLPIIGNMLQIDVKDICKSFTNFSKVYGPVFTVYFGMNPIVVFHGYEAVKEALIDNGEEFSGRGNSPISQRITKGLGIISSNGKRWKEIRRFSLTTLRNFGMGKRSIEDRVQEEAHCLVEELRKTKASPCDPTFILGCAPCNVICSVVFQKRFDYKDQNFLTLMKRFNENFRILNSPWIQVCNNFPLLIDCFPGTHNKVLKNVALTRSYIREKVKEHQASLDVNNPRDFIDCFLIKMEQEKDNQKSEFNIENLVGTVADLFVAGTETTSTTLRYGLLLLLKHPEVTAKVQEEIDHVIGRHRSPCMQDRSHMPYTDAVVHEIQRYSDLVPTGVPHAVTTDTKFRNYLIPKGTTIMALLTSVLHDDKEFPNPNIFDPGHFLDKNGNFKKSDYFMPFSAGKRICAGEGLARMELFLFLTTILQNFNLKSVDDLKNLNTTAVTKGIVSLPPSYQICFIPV
Put plainly: Time-dependent inhibition of CYP2C8 in human liver microsomes. It is filed as ADME. In short, it runs like this:
as §1

Another series addresses Cytochrome P450 2C19 (Homo sapiens, UniProt P33261). Put plainly: Time-dependent inhibition of CYP2C19 in human liver microsomes. Type of series: ADME. The gist of the method:
as §1

A short description of series [5]: Drug metabolism assessed as formation of 5-(2,4-dimethoxyphenyl)-7-oxo-2,3,4,7-tetrahydrooxazolo[3,2-a]pyrimidin-4-ium at 10 uM after 60 mins by LC-MS/MS analysis in presence of human MPO/H2O2/Cl-. Conditions: 1 h. It is filed as physicochemical. The gist of the method:
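Also incubated at 10 μM in a human MPO/H₂O₂/Cl⁻ system. Parent and cyclic ether product tracked by LC−MS/MS using retention time and MH⁺.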

Cytochrome P450 2C19, sequence (P33261 whole entry): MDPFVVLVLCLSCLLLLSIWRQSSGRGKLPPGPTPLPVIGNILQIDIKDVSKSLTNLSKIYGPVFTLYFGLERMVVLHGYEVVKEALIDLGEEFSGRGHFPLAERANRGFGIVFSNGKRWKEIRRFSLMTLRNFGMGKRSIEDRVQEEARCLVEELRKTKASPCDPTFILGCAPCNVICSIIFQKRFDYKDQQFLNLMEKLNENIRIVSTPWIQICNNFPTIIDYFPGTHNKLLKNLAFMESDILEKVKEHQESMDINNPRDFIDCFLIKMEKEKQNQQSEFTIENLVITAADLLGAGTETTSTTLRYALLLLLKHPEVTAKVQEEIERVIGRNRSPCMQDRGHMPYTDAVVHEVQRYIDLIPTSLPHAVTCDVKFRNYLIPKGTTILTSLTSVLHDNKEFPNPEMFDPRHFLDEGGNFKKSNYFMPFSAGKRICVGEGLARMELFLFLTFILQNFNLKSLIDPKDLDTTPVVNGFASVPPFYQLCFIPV

What is called Tmax is the time from dosing to the highest level. One may read the bioavailability as dose-corrected exposure relative to a reference, in per cent. As a reminder, the IC50 is the concentration needed to halve the response being measured. In the case of `COc1ccc(Cl)cc1-c1cc(=O)[nH]c(=S)n1CC(N)=O` [PF-06282999], in series [1], the Tmax turned out to be 1 h. Moreover, in series [2], the bioavailability came to 76%. Further, the IC50 against Cytochrome P450 2B6 [3], against Cytochrome P450 2B6 [4], at Cytochrome P450 2C8 and against Cytochrome P450 2C19 was more than 100 µM in each case.
As to `COc1ccc(-c2cc(=O)[nH]c(=S)n2CCO)c(OC)c1`, the Drug metabolism entry in series [5] is “metabolite_detected”.
